Converted amounts (≈) assume the structure as drawn.
Legend:
Assay type in all cases: functional
[1] = test system: Mycobacterium tuberculosis; assay: Antimycobacterial activity against multidrug sensitive Mycobacterium tuberculosis H37Rv CNCTC 331/88 assessed as bacterial growth inhibition incubated for 14 days by two-fold serial dilution method; details: H37Rv CNCTC 331/88, 336 h, time 14 day
[2] = test system: Mycobacterium tuberculosis; assay: Antimycobacterial activity against Mycobacterium tuberculosis H37Rv CNCTC 331/88 assessed as bacterial growth inhibition incubated for 21 days by two fold serial dilution method; details: H37Rv CNCTC 331/88, 504 h, time 21 day
Mycobacterium avium [3] = assay: Antimycobacterial activity against INH/RIF/rifabutin/OFX/EMB resistant Mycobacterium avium CNCTC 330/88 assessed as bacterial growth inhibition incubated for 14 days by two-fold serial dilution method; details: CNCTC 330/88, 336 h, time 14 day
How it was run: (§1)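 M. avium CNCTC 330/88 (stock suspension dilution 10−5) grown in Šula's semisynthetic liquid medium; two-fold serial dilutions 1000 to 1 μM from DMSO stocks (final DMSO 1.0% v/v); final load 1.5 × 10^5 CFU mL−1; MIC read visually as lowest concentration giving complete growth inhibition after 14 and 21 days.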

Mycobacterium avium [4] = assay: Antimycobacterial activity against INH/RIF/rifabutin/OFX/EMB resistant Mycobacterium avium CNCTC 330/88 assessed as bacterial growth inhibition incubated for 21 days by two-fold serial dilution method; details: CNCTC 330/88, 504 h, time 21 day; how it was run: as §1
Mycobacterium kansasii [5] = assay: Antimycobacterial activity against INH/RIF/rifabutin/OFX/EMB Mycobacterium kansasii CNCTC 6509/96 clinical isolate assessed as bacterial growth inhibition incubated for 7 days by two-fold serial dilution method; details: CNCTC 6509/96, 168 h, time 7 day
How it was run: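 Šula's liquid semisynthetic medium; M. kansasii clinical isolate 6509/96 used at stock dilution 10−4, final ~1.5 × 10^5 CFU mL−1. Two-fold dilutions ran 1000–1 μM with final DMSO 1.0% (v/v). MIC was read visually as complete growth inhibition after 7, 14 and 21 days.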

Mycobacterium kansasii [6] = assay: Antimycobacterial activity against multi-drug resistant Mycobacterium kansasii CNCTC 6509/96 clinical isolate assessed as bacterial growth inhibition incubated for 14 days by two-fold serial dilution method; details: CNCTC 6509/96, 336 h, time 14 day
How it was run: (§2)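 M. kansasii clinical isolate 6509/96 (stock dilution 10−4) in Šula's semisynthetic liquid medium; two-fold serial dilutions 1000 to 1 μM, DMSO final 1.0% v/v; final load 1.5 × 10^5 CFU mL−1; MIC read visually as complete growth inhibition at 7, 14 and 21 days.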

Mycobacterium kansasii [7] = assay: Antimycobacterial activity against multi-drug resistant Mycobacterium kansasii clinical isolate CNCTC 6509/96 assessed as bacterial growth inhibition incubated for 21 days by two-fold serial dilution method; details: CNCTC 6509/96, 504 h, time 21 day; how it was run: as §2
Candida albicans [8] = assay: Antifungal activity against Candida albicans ATCC 24443 measured after 24 to 48 hrs by microdilution broth method; details: time 24-48 hrs
How it was run: (§3)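 Yeast broth microdilution per EUCAST, slightly modified. Medium was RPMI-1640 with 2% glucose, MOPS-buffered to pH 7.0. Compounds were tested at 0.98–500 μM with final DMSO ≤1.0% (v/v). Inoculum came from 18–24 h cultures, final ~1–5 × 10^5 CFU mL−1. Plates were incubated statically, dark and humidified, at 35 ± 2 °C. MIC was read visually at 24 and 48 h (no visible growth).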

Candida albicans [9] = assay: Antifungal activity against Candida albicans CCM 8320 measured after 24 to 48 hrs by microdilution broth method; details: time 24-48 hrs; how it was run: as §3
Pichia kudriavzevii [10] = assay: Antifungal activity against Candida krusei ATCC 6258 measured after 24 to 48 hrs by microdilution broth method; details: time 24-48 hrs; how it was run: as §3
Pichia kudriavzevii [11] = assay: Antifungal activity against Candida krusei CCM 8271 measured after 24 to 48 hrs by microdilution broth method; details: time 24-48 hrs; how it was run: as §3
Candida parapsilosis [12] = assay: Antifungal activity against Candida parapsilosis ATCC 22019 measured after 24 to 48 hrs by microdilution broth method; details: Lodderomyces parapsilosis, time 24-48 hrs; how it was run: as §3
Candida parapsilosis [13] = assay: Antifungal activity against Candida parapsilosis CCM 8260 measured after 24 to 48 hrs by microdilution broth method; details: Lodderomyces parapsilosis, time 24-48 hrs; how it was run: as §3
Candida tropicalis [14] = assay: Antifungal activity against Candida tropicalis ATCC 750 measured after 24 to 48 hrs by microdilution broth method; details: time 24-48 hrs; how it was run: as §3
Candida tropicalis [15] = assay: Antifungal activity against Candida tropicalis CCM 8264 measured after 24 to 48 hrs by microdilution broth method; details: time 24-48 hrs; how it was run: as §3
Aspergillus fumigatus = assay: Antifungal activity against Aspergillus fumigatus ATCC 204305 measured after 24 to 48 hrs by microdilution broth method; details: time 24-48 hrs
How it was run: (§4)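 Filamentous fungi tested by broth microdilution per EUCAST with minor changes. Compounds were tested at 0.98–500 μM with final DMSO ≤1.0% (v/v). Plates were incubated statically, dark and humidified, at 35 ± 2 °C for 24 and 48 h. MIC was the lowest concentration showing no visible growth.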

Aspergillus flavus = assay: Antifungal activity against Aspergillus flavus CCM 8363 measured after 24 to 48 hrs by microdilution broth method; details: time 24-48 hrs; how it was run: as §4
Lichtheimia corymbifera = assay: Antifungal activity against Lichtheimia corymbifera CCM 8077 measured after 24 to 48 hrs by microdilution broth method; details: time 24-48 hrs; how it was run: as §4
[16] = test system: Trichophyton interdigitale; assay: Antifungal activity against Trichophyton interdigitale ATCC 9533 measured after 24 to 48 hrs by microdilution broth method; details: time 24-48 hrs
[17] = test system: Trichophyton interdigitale; assay: Antifungal activity against Trichophyton interdigitale CCM 8377 measured after 24 to 48 hrs by microdilution broth method; details: time 24-48 hrs

Row | Structure (SMILES) | MIC [1] | MIC [2] | MIC (Mycobacterium avium [3]) | MIC (Mycobacterium avium [4]) | MIC (Mycobacterium kansasii [5]) | MIC (Mycobacterium kansasii [6]) | MIC (Mycobacterium kansasii [7]) | MIC (Candida albicans [8]) | MIC (Candida albicans [9]) | MIC (Pichia kudriavzevii [10]) | MIC (Pichia kudriavzevii [11]) | MIC (Candida parapsilosis [12]) | MIC (Candida parapsilosis [13]) | MIC (Candida tropicalis [14]) | MIC (Candida tropicalis [15]) | MIC (Aspergillus fumigatus) | MIC (Aspergillus flavus) | MIC (Lichtheimia corymbifera) | MIC [16] | MIC [17]
1 | Nc1ccc(S(=O)(=O)Nc2ccc(-c3ccccc3)cc2)cc1 | 500 µM (≈ 162 µg/mL) | 500 µM (≈ 162 µg/mL) | ≥ 1000 µM | ≥ 1000 µM | 250 µM (≈ 81.1 µg/mL) | 250 µM (≈ 81.1 µg/mL) | 500 µM (≈ 162 µg/mL) | – | – | – | – | – | – | – | – | – | – | – | – | –
2 | O=C(/C=N/NC(=O)c1ccncc1)Nc1ccc(S(=O)(=O)Nc2ncccn2)cc1 | 1 µM (≈ 0.425 µg/mL) | 2 µM (≈ 0.851 µg/mL) | 500 µM (≈ 213 µg/mL) | 500 µM (≈ 213 µg/mL) | 8 µM (≈ 3.4 µg/mL) | 16 µM (≈ 6.81 µg/mL) | 16 µM (≈ 6.81 µg/mL) | – | – | – | – | – | – | – | – | – | – | – | – | –
3 | COc1ccc(NS(=O)(=O)c2ccc(NC(=O)/C(C)=N/NC(=O)c3ccncc3)cc2)nn1 | 1 µM (≈ 0.469 µg/mL) | 1 µM (≈ 0.469 µg/mL) | ≥ 1000 µM | ≥ 1000 µM | 32 µM (≈ 15 µg/mL) | 32 µM (≈ 15 µg/mL) | 32 µM (≈ 15 µg/mL) | > 500 µM | > 500 µM | > 500 µM | > 500 µM | > 500 µM | > 500 µM | > 500 µM | > 500 µM | > 500 µM | > 500 µM | > 500 µM | > 500 µM | > 500 µM
4 | C/C(=N\NC(=O)c1ccncc1)C(=O)Nc1ccc(S(=O)(=O)Nc2cc(C)on2)cc1 | 0.5 µM (≈ 0.221 µg/mL) | 1 µM (≈ 0.442 µg/mL) | 1000 µM (≈ 442 µg/mL) | ≥ 1000 µM | 16 µM (≈ 7.08 µg/mL) | 32 µM (≈ 14.2 µg/mL) | 32 µM (≈ 14.2 µg/mL) | > 500 µM | > 500 µM | > 500 µM | > 500 µM | > 500 µM | > 500 µM | > 500 µM | > 500 µM | > 500 µM | > 500 µM | > 500 µM | > 500 µM | > 500 µM
5 | Nc1ccc(S(=O)(=O)Nc2ccc(Oc3ccccc3)cc2)cc1 | 500 µM (≈ 170 µg/mL) | 500 µM (≈ 170 µg/mL) | 1000 µM (≈ 340 µg/mL) | 1000 µM (≈ 340 µg/mL) | 250 µM (≈ 85.1 µg/mL) | 500 µM (≈ 170 µg/mL) | 500 µM (≈ 170 µg/mL) | – | – | – | – | – | – | – | – | – | – | – | – | –
6 | Cc1cc(C)nc(NS(=O)(=O)c2ccc(NC(=O)/C=N/NC(=O)c3ccncc3)cc2)n1 | 1 µM (≈ 0.453 µg/mL) | 2 µM (≈ 0.907 µg/mL) | 1000 µM (≈ 453 µg/mL) | ≥ 1000 µM | 8 µM (≈ 3.63 µg/mL) | 16 µM (≈ 7.26 µg/mL) | 16 µM (≈ 7.26 µg/mL) | – | – | – | – | – | – | – | – | – | – | – | – | –
7 | COC(=O)c1ccc(NS(=O)(=O)c2ccc(N)cc2)cc1O | 250 µM (≈ 80.6 µg/mL) | 250 µM (≈ 80.6 µg/mL) | > 1000 µM | > 1000 µM | 1000 µM (≈ 322 µg/mL) | > 1000 µM | > 1000 µM | – | – | – | – | – | – | – | – | – | – | – | – | –
8 | O=C(/C=N/NC(=O)c1ccncc1)NNC(=O)c1ccncc1 | 1 µM (≈ 0.312 µg/mL) | 2 µM (≈ 0.625 µg/mL) | 1000 µM (≈ 312 µg/mL) | > 1000 µM | 8 µM (≈ 2.5 µg/mL) | 16 µM (≈ 5 µg/mL) | 16 µM (≈ 5 µg/mL) | – | – | – | – | – | – | – | – | – | – | – | – | –
9 | NS(=O)(=O)c1ccc(NC(=O)/C=N/NC(=O)c2ccncc2)cc1 | 1 µM (≈ 0.347 µg/mL) | 2 µM (≈ 0.695 µg/mL) | 1000 µM (≈ 347 µg/mL) | ≥ 1000 µM | 16 µM (≈ 5.56 µg/mL) | 32 µM (≈ 11.1 µg/mL) | 32 µM (≈ 11.1 µg/mL) | – | – | – | – | – | – | – | – | – | – | – | – | –
10 | Nc1ccc(S(=O)(=O)Nc2ccc(Oc3ccc(Cl)cc3)cc2)cc1 | 250 µM (≈ 93.7 µg/mL) | 500 µM (≈ 187 µg/mL) | 1000 µM (≈ 375 µg/mL) | 1000 µM (≈ 375 µg/mL) | 250 µM (≈ 93.7 µg/mL) | 500 µM (≈ 187 µg/mL) | 500 µM (≈ 187 µg/mL) | – | – | – | – | – | – | – | – | – | – | – | – | –
